High-throughput results: PubChem, SRMLSC
The full list was thinned out, with hits kept by preference.
Yeast growth inh = reduces growth of yeast BB579 in restrictive medium; S. cerevisiae BB579 growth, OD615, 48 h; inhibition, % at 10 µM; 0.51% of 140,000 active; AID 804;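 active = inhibition above a set limit, 3 SD over the mean compound inhibition, cut at about 44% in these data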
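Test system: DeaD yeast strain BB579 / Buffer or medium: restrictive glucose-based CSMM-D medium / Doses: single 10 µM dose / Schedule: 4 h cell preincubation, 48 h compound exposure, 30 °C humidified / Technique: culture absorbance at 615 nm / Controls: amphotericin B positive control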
PostGolgi ctrl = yeast control strain growth, post-Golgi counter-screen. efflux-deficient yeast background strain, growth absorbance A615, 16 h. inhibition, % at 10 µM. 5% of 98,000 active. AID 738
PostGolgi yeast = growth inhibition of a yeast mutant, post-Golgi transport screen; post-Golgi transport phenotypic cell assay; inhibition, % at 10 µM; 0.9% of 98,000 active;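 also: yeast cells grown in 1536-well plates; yeast grown about 18 h at 30C before absorbance read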
Yeast lifespan up = extends the lifespan of yeast | S. cerevisiae growth with nicotinamide, OD615; deaD strain in restrictive glucose medium | inhibition of the nicotinamide effect, % at 10 µM | 0.68% of 130,000 active;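 active = inhibition above a set limit, placed 3 SD over the median of all compounds, cut at about 26% in these data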;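 also: 0% = nicotinamide-treated wells and 100% = cells grown without nicotinamide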
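Assay system: engineered S. cerevisiae DeaD replicative-lifespan strain, galactose-grown log-phase cells; medium: restrictive CSMM-D dextrose medium; also added: nicotinamide, 1.5 mM, co-present with compound; schedule: 48 h compound exposure at 30 °C, humidified; detection: absorbance at 615 nm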
An asterisk follows results filed as active; · = not tested or not shown. Rule as the data show it, unless noted: active = inhibition above about 30%; inactive = the rest.

SMILES	Yeast growth inh	PostGolgi ctrl	PostGolgi yeast	Yeast lifespan up
CCC(=O)N1CCN(c2ccc(Cl)cc2NC(=O)c2ccc(N3CCCC3)c([N+](=O)[O-])c2)CC1	-30	14	0	-4
Cc1ccc(NC2=C/C(=N\S(=O)(=O)c3cccs3)c3ccccc3C2=O)c(C)c1	-26	·	·	·
CC(=O)Nc1cc(C(C)(C)C)c(O)c(C(C)(C)C)c1	0	33*	-8	-1
Cn1c(CN2CCCC2)nc2cc(NC(=O)COc3ccc(Cl)cc3)ccc21	-51	33*	3	-9
CCC(C)NS(=O)(=O)c1ccc(OCC(=O)NCc2ccco2)cc1 (centres undefined)	-15	-7	7	-12
CCCCC(=O)Nc1c(C)cc(C)cc1Cl	3	4	2	-8
COc1cccc(NC(=S)NC2CC(C)(C)NC(C)(C)C2)c1	-37	·	·	1
CCN(CC)c1ccc(C=C(c2nnnn2-c2ccc(C)cc2)c2nnnn2-c2ccc(C)cc2)cc1	-29	·	·	7
O=C(CCC1N=C2c3ccccc3N=C(SCc3ccccc3Cl)N2C1=O)NCc1ccco1 (centres undefined)	-30	37*	-1	-12
Cc1[nH]c(=O)c(C#N)c2c1CSC(C)(C)C2	-16	8	20	-2
C/C(=C\C(=O)c1ccccc1)Nc1ccc2c(c1)OCO2	-1	·	·	-8
Nc1ccc2oc(-c3ccccc3Cl)cc(=O)c2c1O	-38	·	·	-8
CC1(C)CC(=O)C2=C(C1)Oc1nc3ccccc3cc1C2C(C#N)C#N (centres undefined)	3	9	-6	0
O=c1[nH]c(=O)n(-c2ccc(F)cc2)c2c1C(C(F)(F)F)(C(F)(F)F)N=C(c1ccc(F)cc1)N2	-42	·	·	-1
COC(=O)N/N=C/c1cccc(OCCSc2ccc(Cl)cc2)c1	-16	·	·	7
COC(=O)CSc1nnc(CNc2ccc(Cl)cc2)n1Cc1ccccc1	-22	46*	65*	-2
Cc1ccc(C)c(-c2nn(-c3cc(N4CCN(CCO)CC4)ccc3[N+](=O)[O-])c(=O)c3ccccc23)c1	10	48*	-2	-7
COC(=O)C1=C(C)NC(=O)/C1=C\c1cc(C)n(-c2c(C)cccc2C)c1C	-50	-2	-1	9
CC(C)(C)NC(=O)COC(=O)c1ccccc1OCC(=O)Nc1ccc(Br)cc1	-16	·	·	-2
CC(C)Sc1nc(N)nc(-c2cccs2)c1C#N	76*	80*	13	-21
Fc1ccc2c(c1)C1C=CCC1C(c1cc3c(cc1Br)OCO3)N2 (centres undefined)	-79	28	5	-20
O=C(N/N=C/c1ccco1)c1cc(-c2ccc3ccccc3c2)n[nH]1	-36	43*	13	-11
Cc1ccc(OCc2nc(-c3ccccn3)no2)c(Br)c1	-53	34*	-5	-14
Cc1cc(C)n2c(SCC(=O)Nc3ccc(Cl)cn3)nnc2n1	-69	-9	-7	-10
Cc1nnc(SCC(=O)Nc2ccccc2C(=O)NC2CC2)s1	-9	·	·	-1
SMILES	Yeast growth inh	PostGolgi ctrl	PostGolgi yeast	Yeast lifespan up
CCCCCn1c(SCCCC)nc2c1c(=O)[nH]c(=O)n2C	-48	33*	-8	-10
COc1cc(/C(C#N)=C/c2ccccc2)c([N+](=O)[O-])cc1OC	-22	·	·	·
COc1ccccc1N1CCN(C(=O)c2oc3cc(C)c(C)cc3c2C)CC1	-30	42*	-4	-3
COc1ccc(NC(=O)c2cc3sccc3n2Cc2ccc(F)cc2)cc1OC	-51	33*	2	3
O=S(=O)(Nc1ccc(N2CCOCC2)cc1)c1ccc2ccccc2c1	-45	48*	4	-1
NC(=S)N/N=C/c1ccc(-c2ccc(Cl)c(Cl)c2)o1	-18	81*	67*	-7
CCOC(=O)/C(=C\c1cn(C)c2ccccc12)[N+](=O)[O-]	-15	·	·	44*
Cn1c(=O)[nH]c(=O)c2c1nc(Br)n2CCSc1ncccn1	-43	36*	-6	-23
CCN1CCN(C(c2cc3cccc(C)c3[nH]c2=O)c2nnnn2Cc2ccccc2)CC1 (centres undefined)	-36	-4	4	-28
Brc1ccccc1-c1nnc(COc2cccc3cccnc23)o1	-17	33*	9	-7
CC1CCCCN1Cc1c(O)ccc2c(=O)c(-c3nc4ccccc4s3)c(N)oc12 (centres undefined)	-43	·	·	-4
COCCn1c(=S)[nH]c2cc(C(=O)N3CCc4ccccc43)ccc2c1=O	-9	96*	-14	-11
Cc1ccc2[nH]c3c(c2c1)CCc1cn[nH]c1-3	92*	63*	-3	-19
[O-][n+]1onc2c1CCc1nnc(-c3ccccc3)cc1-2	-15	32*	3	-17
Brc1ccc2c(c1)OCCOCCOc1cc(Br)ccc1OCCOCCOCCO2	-69	68*	0	13
COc1ccc(OC2C(=O)N(Cc3ccc(F)cc3)C2c2ccc(OC)c(OC)c2)cc1 (centres undefined)	-46	40*	-2	-14
O=C(CSc1nc2c(sc3ccccc32)c(=O)n1Cc1ccco1)NCC1CCCO1 (centres undefined)	-11	32*	6	-7
CCC(=O)NC(=S)Nc1cccc(Cl)c1N1CCCCC1	-50	45*	2	-14
Cc1ccc(C(=O)/C=C/c2c[nH]c3ccccc23)cc1	-37	13	5	-28
COc1ccc(N2CCN(C(c3cc4cc(C)ccc4[nH]c3=O)c3nnnn3Cc3ccccc3)CC2)cc1 (centres undefined)	-24	4	0	-2
Cc1cc2cc(C)c3nnc(SCc4ccccn4)n3c2cc1C	-44	·	·	-4
COc1c(F)c(F)c(C(=O)Nc2ccc(N3CCN(Cc4ccccc4)CC3)cc2)c(F)c1F	15	5	-1	-12
CC1Cc2ccccc2N1C(=O)Cn1nnc(-c2ccccc2NC(=O)C2CCC2)n1 (centres undefined)	-13	32*	4	4
CC1=NN(c2cccc(C(=O)O)c2)C(=O)/C1=C\C=C\c1ccco1	-31	·	·	·
CC1CCN(C(=O)Nc2ccc3nsnc3c2)CC1	-44	3	16	-26
SMILES	Yeast growth inh	PostGolgi ctrl	PostGolgi yeast	Yeast lifespan up
CC(C)C(C(=O)O)N1C(=O)/C(=C/c2cccn2C)SC1=S (centres undefined)	-34	·	·	42*
Cc1nn(-c2nc3ccccc3[nH]2)c(N)c1-c1ccccc1	-22	·	·	·
CN(C)c1ccnc(-n2cccc2/C=N/OCc2ccc(F)cc2Cl)c1C#N	-31	34*	-8	-2
CCn1c(C(=O)N2CCc3ccccc3C2)cc2oc3ccccc3c21	-10	34*	-2	-12
CC(C)N1CC(C(=O)Nc2nc3ccccc3s2)CC1=O (centres undefined)	-15	4	2	-14
CCOC(=O)CC1=NN(c2ccccc2)C(=O)/C1=C\c1ccc(OC)cc1OC	-27	·	·	51*
O=C(NC12CC3CC(CC(C3)C1)C2)c1ccc(COc2ccc(Cl)cc2[N+](=O)[O-])o1	-51	51*	4	-12
COC(=O)Nc1ccc(S(=O)(=O)N2CCC(Cc3ccccc3)CC2)cc1	-10	35*	3	-13
Nc1oc2ccccc2c(=O)c1C=O	-46	·	·	-3
O=C(NC12CC3CC(CC(C3)C1)C2)N1CCC(O)(c2ccc3c(c2)OCO3)CC1	-33	10	3	-5
CCCNC(=S)N1CCN(CC)CC1	-6	·	·	2
Cc1c(C(=O)NCc2cccnc2)oc2ccc(S(=O)(=O)N3CCCC(C)C3)cc12 (centres undefined)	-35	33*	6	-3
CCSC1=C(C#N)C(c2ccccc2Cl)CC(=O)N1 (centres undefined)	-45	15	-2	-6
